Data reported in ChEMBL document CHEMBL4261657, “Discovery of Clinical Candidate 2-(4-(2-((1 H-Benzo[ d]imidazol-2-yl)thio)ethyl)piperazin-1-yl)- N-(6-methyl-2,4-bis(methylthio)pyridin-3-yl)acetamide Hydrochloride [K-604], an Aqueous-Soluble Acyl-CoA:Cholesterol O-Acyltransferase-1 Inhibitor” (J Med Chem, 2018).
≈ marks a conversion by molar mass, not a printed value. Blank lines part the entries; values can stand above or below the compound they belong to. Calls of active or inactive are those of the source. No cut-off for these calls is given here.

Columns and labels:
[1] = Inhibition of ACAT in arterial homogenates isolated from 1% cholesterol fed New Zealand White rabbit assessed as reduction in cholesteryl oleate formation incubated for 5 mins in presence of [14C]-oleoyl-CoA and BSA complex by TLC method; assay type: tissue-based, Oryctolagus cuniculus
[2] = Inhibition of ACAT in New Zealand White rabbit intestinal microsomes assessed as reduction in cholesteryl oleate formation incubated for 3 mins in presence of [14C]-oleoyl-CoA and BSA complex by TLC method; set-up: species or system Oryctolagus cuniculus, Intestine
[3] = Aqueous solubility of the compound at pH 1.2; assay type: physicochemical; conditions: aqueous solution
Oryctolagus cuniculus [4] = species on record: Oryctolagus cuniculus; assay: Selectivity ratio of IC50 for ACAT in New Zealand White rabbit intestinal microsomes to IC50 for ACAT in arterial homogenates isolated from 1% cholesterol fed New Zealand White rabbit
[5] = Tmax in Sprague-Dawley rat at 30 mg/kg, po by LC/MS analysis; assay type: ADME, organism-based; conditions: in vivo
Method in brief: (§1)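 Nonfasted male Sprague-Dawley rats (8 weeks old, n = 3) were given a single oral dose of 30 mg/kg in 0.05 N HCl solution. Heparin plasma was drawn from the forearm vein at 0.5, 1, 2, 4, 6 and 8 h. Samples were basified with NH4OH, spiked with internal standard, extracted with i-PrOH/n-hexane 5:95 and quantified by positive-ion ESI LC/MS on an RP8 column at 40 °C.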

[6] = Cmax in Sprague-Dawley rat at 30 mg/kg, po by LC/MS analysis; assay type: ADME, organism-based; set-up: dose 30 mg/kg, route oral; conditions: in vivo; method in brief: as §1
[7] = Half life in Sprague-Dawley rat at 30 mg/kg, po by LC/MS analysis; assay type: ADME, organism-based; conditions: in vivo; method in brief: as §1
[8] = AUC (0 to infinity) in Sprague-Dawley rat at 30 mg/kg, po by LC/MS analysis; assay type: ADME, organism-based; set-up: dose 30 mg/kg, route oral, time infinity; conditions: in vivo; method in brief: as §1
Hamster [9] = assay: Antiatherosclerotic activity in Bio F1B hamster model of diet-induced atherosclerosis assessed as reduction in lipid accumulation areas in aortic arch at 3 mg/kg/day added to chow pellets by oil red O staining based assay relative to control; assay type: functional, Cricetinae; set-up: scale not given: the % may be the effect or the level left
Method in brief: (§2)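 Male Bio F1B hamsters (8 weeks old) were fed CE-2 chow with 0.3% cholesterol and 10% coconut oil for 10 weeks, with compound mixed into the chow (n=7 per dose; reference group n=6). Plasma TC was measured by enzymatic kit. Aorta was perfusion-fixed with 4% paraformaldehyde under pentobarbital anaesthesia, opened and stained with oil red O, and lipid area was measured by image analysis. Results are % of control ± SD, analysed by Dunnett's test.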

Hamster [10] = assay: Antiatherosclerotic activity in Bio F1B hamster model of diet-induced atherosclerosis assessed as reduction in lipid accumulation areas in aortic arch at 10 mg/kg/day added to chow pellets by oil red O staining based assay relative to control; assay type: functional, Cricetinae; set-up: scale not given: the % may be the effect or the level left; method in brief: as §2
Hamster [11] = assay: Antiatherosclerotic activity in Bio F1B hamster model of diet-induced atherosclerosis assessed as reduction in total plasma cholesterol at 3 mg/kg/day added to chow pellets relative to control; assay type: functional, Cricetinae; set-up: scale not given: the % may be the effect or the level left; method in brief: as §2
Hamster [12] = assay: Antiatherosclerotic activity in Bio F1B hamster model of diet-induced atherosclerosis assessed as reduction in total plasma cholesterol at 10 mg/kg/day added to chow pellets relative to control; assay type: functional, Cricetinae; set-up: scale not given: the % may be the effect or the level left; method in brief: as §2
Hamster [13] = assay: Antiatherosclerotic activity in Bio F1B hamster model of diet-induced atherosclerosis assessed as reduction in total plasma cholesterol at 30 mg/kg/day added to chow pellets relative to control; assay type: functional, Cricetinae; set-up: scale not given: the % may be the effect or the level left; method in brief: as §2
Hamster [14] = assay: Antiatherosclerotic activity in Bio F1B hamster model of diet-induced atherosclerosis assessed as reduction in CE to FC ratio in liver at 1 to 30 mg/kg/day added to chow pellets; assay type: functional, organism-based; conditions: Cricetinae
Hamster [15] = assay: Toxicity in Bio F1B hamster model of diet-induced atherosclerosis assessed as reduction in CE to FC ratio in adrenal gland at 1 to 30 mg/kg/day added to chow pellets; assay type: organism-based; conditions: cricetinae, in vivo, po
Salmonella typhimurium [16] = assay: Genotoxicity in Salmonella typhimurium TA98 by Ames test; assay type: toxicity, organism-based; conditions: salmonella enterica subsp. enterica serovar typhimurium
Salmonella typhimurium [17] = assay: Genotoxicity in Salmonella typhimurium TA100 by Ames test; assay type: toxicity, organism-based; conditions: salmonella enterica subsp. enterica serovar typhimurium
Salmonella typhimurium [18] = assay: Genotoxicity in Salmonella typhimurium TA1537 by Ames test; assay type: toxicity, organism-based; conditions: salmonella enterica subsp. enterica serovar typhimurium
Salmonella typhimurium [19] = assay: Genotoxicity in Salmonella typhimurium TA1535 by Ames test; assay type: toxicity, organism-based; conditions: salmonella enterica subsp. enterica serovar typhimurium
Escherichia coli = assay: Genotoxicity in Escherichia coli […] by Ames test; assay type: toxicity, organism-based
[20] = Chemical stability of the compound in acidic condition at 10 mg after 7 days by HPLC analysis; assay type: physicochemical; conditions: 168 h
Hamster [21] = assay: Antiatherosclerotic activity in Bio F1B hamster model of diet-induced atherosclerosis assessed as reduction in CE to FC ratio in intestine at 1 to 30 mg/kg/day added to chow pellets; assay type: functional, organism-based; conditions: Cricetinae
Oryctolagus cuniculus [22] = species on record: Oryctolagus cuniculus; conditions: New Zealand White

Compound: CC(C)c1cccc(C(C)C)c1NC(=O)CCCCCSc1nc2cccc(CN(C)C)c2o1
IC50 [1]: 96 nM
IC50 [2]: 130 nM
solubility [3]: 400 µg/mL (≈ 830 µM)

Compound: CC(C)c1cc(C(C)C)c(NC(=O)CN2CCN(CCSc3nc4ncccc4o3)CC2)c(C(C)C)c1
IC50 [1]: 300 nM
IC50 [2]: 1300 nM

Compound: CC(C)c1cc(C(C)C)c(NC(=O)CN2CCN(CCSc3nc4ccccc4s3)CC2)c(C(C)C)c1
IC50 [1]: 130 nM
IC50 [2]: 310 nM

Compound: CC(C)c1cc(C(C)C)c(NC(=O)CN2CCN(CCSc3nc4ccccc4o3)CC2)c(C(C)C)c1
IC50 [1]: 34 nM
IC50 [2]: 270 nM

Compound: CC(C)c1cccc(C(C)C)c1NC(=O)CCCCCSc1nc2cccc(N(C)C)c2o1
solubility [3]: 180 µg/mL (≈ 385 µM)

Compound: CC(C)c1cccc(C(C)C)c1NC(=O)CN1CCN(CCSc2nc3ccccc3s2)CC1
IC50 [1]: 16 nM
IC50 [2]: 36 nM

Compound: CSc1cc(C)nc(SC)c1NC(=O)CN1CCN(CCSc2nc3ccccc3o2)CC1
IC50 [1]: 33 nM
IC50 [2]: 29 nM
Tmax [5]: 2.8 h
Cmax [6]: 158 ng/mL
half-life [7]: 10.1 h
AUC(0-inf) [8]: 4120 ng·h/mL
Activity (Hamster [9]): 37%
Activity (Hamster [10]): 32%
Activity (Hamster [11]): 73%
Activity (Hamster [12]): 28%
Activity (Hamster [13]): 24%
Activity (Hamster [14]): Active
Activity (Hamster [15]): Toxic
Activity (Salmonella typhimurium [16]): Non-Toxic
Activity (Salmonella typhimurium [17]): Non-Toxic
Activity (Salmonella typhimurium [18]): Non-Toxic
Activity (Salmonella typhimurium [19]): Non-Toxic
Activity (Escherichia coli): Non-Toxic
Stability [20]: Unstable
Activity (Hamster [21]): Active
fIC50 (Oryctolagus cuniculus [22]): 0.89 nM

The next lines start with results.

IC50 [1]: 36 nM
IC50 [2]: 180 nM
Compound: CC(C)c1cccc(C(C)C)c1NC(=O)/C=C/CCCSc1nc2ccccc2o1
Ratio IC50 (Oryctolagus cuniculus [4]): 5

IC50 [1]: 25 nM
IC50 [2]: 64 nM
Compound: CC(C)c1cccc(C(C)C)c1NC(=O)CN1CCCN(CCCSc2nc3ccccc3o2)CC1

IC50 [1]: 12 nM
IC50 [2]: 37 nM
Compound: CC(C)c1cccc(C(C)C)c1NC(=O)CN1CCN(CCSc2nc3ccccc3o2)CC1

IC50 [1]: 110 nM
IC50 [2]: 510 nM
Compound: CC(C)c1cccc(C(C)C)c1NC(=O)CN1CCN(CCSc2nc3ccccc3[nH]2)CC1

IC50 [1]: 26 nM
IC50 [2]: 250 nM
Compound: CC(C)c1cccc(C(C)C)c1NC(=O)[C@H]1CC[C@H](CSc2nc3ccccc3o2)CC1
Ratio IC50 (Oryctolagus cuniculus [4]): 9.6
